UBC13 polyUb: inhibitors of human UBC13 polyubiquitin chain formation; inhibition, % at 20 µM; P61088; 330,000 compounds, 0.47% hits; TR-FRET; in the data active = inhibition above about 45%, passing the limit was not always enough; inconclusive = no clear call, values can overlap the other calls
Target sequence (P61088 whole entry, looked up): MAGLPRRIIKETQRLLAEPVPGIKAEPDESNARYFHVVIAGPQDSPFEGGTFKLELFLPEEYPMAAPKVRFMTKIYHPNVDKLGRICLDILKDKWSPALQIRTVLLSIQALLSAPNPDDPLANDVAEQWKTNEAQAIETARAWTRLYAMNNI
Mdm2 MdmX PPI: disrupts the human Mdm2-MdmX interaction; O15151+Q00987; SaOS-2 split-luciferase Mdm2/MdmX complementation, luminescence; inhibition, % at 8 µM; 330,000 compounds, 3% hits; AID 485346;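 active = inhibition of at least 50% at 8 µM in the primary screen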
Apaf1 inhib: inhibitors of human Apaf-1 apoptosome; O14727; reconstituted apoptosome caspase-3 activity, DEVD-Rh110 fluorescence; inhibition, % at 20 µM; 330,000 compounds, 0.71% hits; AID 489030; active = inhibition of at least 40% at 20 µM
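System – cell-free apoptosome with Apaf-1, procaspase-3 and caspase-9 · Buffer or medium – pH 7.5 Hepes buffer with CHAPS, BSA, DTT · Also added – cytochrome c with DEVD-Rh110 · Times – 30 min compound preincubation, 50 min activation, room temperature · Technique – Rh110 fluorescence intensity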
XBP1 UPR activ: adaptive UPR (XBP1) activation. CHO-XBP1 luciferase reporter, IRE1-XBP1 UPR activation, luminescence; percent of tunicamycin response, DMSO as zero. activation, % at 20 µM. 330,000 compounds, 0.33% hits. AID 463104;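 active = versus positive control, 20 µM dose yields 30% or more activation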
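assay system = CHO-XBP1 luciferase reporter cells | amount = 1000 cells/well | buffer or medium = F12 plus 10% FBS | compound dosing = single point, 20 µM final compound, 1% DMSO | incubation = 16-18 h cell attachment at 37 °C, then 6 h compound exposure | detection = Steady-Glo luminescence read | controls = tunicamycin 10 µg/mL and vehicle-only wells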
UPR CHOP act: apoptotic UPR (CHOP) activation; activation, % at 10 µM; 330,000 compounds, 0.34% hits; CHO-CHOP luciferase reporter, luminescence; percent of tunicamycin response over DMSO baseline;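 active = at 10 µM dose, activation of 40% or more, normalized to positive control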
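System: CHO CHOP reporter cells. Amount: 500 cells per well. Buffer or medium: F12 medium, 10% FBS. Compound dosing: one dose, 10 µM in 0.5% DMSO. Incubation: 6 h compound exposure at 37 °C after overnight seeding. Technique: Steady-Glo luciferase luminescence. Benchmarks: tunicamycin and DMSO controls.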
Of the large screens only hits and unclear results are named; the others gave an inactive call; ! = not active in a repeat. Only some compounds are listed: those with a hit (about 4.1% of all), similar ones and a draw of the others.

O=C(NC(=S)Nn1cnc2c(cnn2-c2ccccc2)c1=O)c1ccc(Oc2ccccc2)cc1	Apaf1 inhib 41
C#CCOCCOCCOCCNc1nc(N2CCN(C(=O)[C@H](CCCCN)n3cc(CCCC)nn3)CC2)nc(N2CCN(C(=O)[C@H](Cc3ccc(O)cc3)n3cc(CCO)nn3)CC2)n1	UBC13 polyUb 90
CC1=C(C#N)C(=O)N(C2CCS(=O)(=O)C2)C(=O)/C1=C\c1ccco1 (stereo unspecified)	UBC13 polyUb inconclusive, Apaf1 inhib 54
N#Cc1ccc(C23CC4(C2)[C@H](CN(CC2CCCCC2)[C@@H]4c2ccccc2)C3c2ccc(C(F)(F)F)cc2)cc1 (stereo partly specified)	Apaf1 inhib 42
C#CCOCCOCCOCCNc1nc(N2CCN(C(=O)CCCCCCCCCCNC(=O)[C@H](CCC(=O)O)n3cc(CCCCCN)nn3)CC2)nc(N2CCN(C(=O)CCCCCCCCCCNC(=O)[C@@H]([C@H](C)O)n3cc(C)nn3)CC2)n1	Apaf1 inhib 51
CCC(=O)OCCNc1cc(Sc2nc3ccccc3s2)c2nonc2c1[N+](=O)[O-]	Apaf1 inhib 46
COc1cc(OC)c(C2CC(=O)N3CN(c4ccccc4C)CSC3=C2C#N)cc1OC (stereo unspecified)	Apaf1 inhib 66
CCCOc1ccc(N)cc1N	Apaf1 inhib 91
O=c1oc(Cl)c(Cl)c2ccccc12	UPR CHOP act 88
C=CCn1c(SCC(=O)N2CCN(c3ccccc3)CC2)nc2c([nH]c3ccccc32)c1=O	XBP1 UPR activ 73
O=C(OCC#CCSc1nc2ccccc2o1)c1ccco1	none
CCOP(=O)(OCC)C1NC(=O)N(c2ccccc2)C1=O (stereo unspecified)	none
Cc1cc([N+](=O)[O-])nn1CCCC(=O)Nc1cc(Cl)ccc1Cl	none
C[C@]12C=CC(=O)C=C1CC[C@@H]1C2=CC[C@]2(C)[C@@H](C(=O)CN3CCN(c4cc(N5CCCC5)nc(N5CCCC5)n4)CC3)CC[C@@H]12	Apaf1 inhib 87
CC[C@H](C)[C@@H](CNC)NC[C@@H](Cc1ccc(O)cc1)NCC(C)(C)C	none
CC(=O)c1ccc(NC(=O)C(C)Sc2nnc(C3CCCCC3)o2)cc1 (stereo unspecified)	none
O=C(O)CSc1ncnc2scc(-c3ccccc3)c12	none
COCCN1CCN(C(=O)C2CCC(=O)N(Cc3cccc(C(F)(F)F)c3)C2)CC1 (stereo unspecified)	none
C/C(CC(=O)Nc1cccc(Br)c1)=N\NC(=O)c1ccc(O)cc1O	none
C=CCn1c(N)c(C(=O)OC(C)(C)C)c2nc3ccccc3nc21	Apaf1 inhib 67
CCOC(=O)Cc1csc(N/C(=N/S(=O)(=O)c2ccc(Cl)cc2)c2ccccc2)n1	Apaf1 inhib 63
CC(=O)NS(=O)(=O)c1ccc(NC(=O)C(Sc2ccccc2)c2ccccc2)cc1 (stereo unspecified)	none
Cc1cc(-c2ccc(C)c(S(=O)(=O)NCC3CCN(Cc4cccc(F)c4)CC3)c2)on1	none
CCOC(=O)c1ccc(S(=O)(=O)N2CCC(N3CCCCC3)CC2)cc1	UBC13 polyUb 47
CCN(CC)c1ccc(/C=C2/C(=O)N(c3ccc([N+](=O)[O-])cc3)N=C2N2CCOCC2)cc1	Apaf1 inhib 56
COc1ccc2c3c(cccc13)N(C)N=C2C	Apaf1 inhib 73
CCc1ccc(NC(=O)CN(c2ccc3c(c2)OCO3)S(=O)(=O)c2c(C)noc2C)cc1	none
CC1(C)Cc2c(C#N)c(N)n(-c3ccccc3)c(=S)c2CO1	none
OCc1cc(C(O)CNCCCCCCOCCCCc2ccccc2)ccc1O (stereo unspecified)	Apaf1 inhib 42!
CC1(OC(=O)c2cccs2)C(=O)C=C2C=C3CCCN3C=C2C1=O (stereo unspecified)	Apaf1 inhib 62
Cn1nc(C(F)(F)F)c(-c2ccc(F)cc2)c1NC(=O)c1ccco1	none
C#CCOCCOCCOCCNc1nc(N2CCN(C(=O)CCCCCCCCCCNC(=O)[C@H](CCCCN)n3cc(CCO)nn3)CC2)nc(N2CCN(C(=O)CCCCCCCCCCNC(=O)[C@H](CCCN=C(N)N)n3cc(C[C@@H](C)CC)nn3)CC2)n1	UBC13 polyUb 125, Apaf1 inhib 78
CCOc1ccc(OCCC(=O)OCC(=O)NCc2ccccc2)cc1	none
Cc1ccc(-c2csc3ncnc(SCC(=O)c4ccc5c(c4)OCCO5)c23)cc1	none
CCOC(=O)c1cc(NC(=O)c2ccc(C)cc2)c(=O)oc1-c1ccccc1	none
[O-][n+]1c2ccccc2[n+]([O-])c2cc(O)ccc21	none
Cn1ccc2ccc(C3=CC(=O)C[C@H](c4ccc(F)cc4)C3)cc21	none
CCOC(=O)c1c(NC(=O)c2ccccc2)sc2c1CCc1ccccc1-2	none
COc1ccc(-c2coc3c(CN4CCCCC4)c(O)c(CN4CCCCC4)c(O)c3c2=O)cc1	Apaf1 inhib 42
CCCNC(=O)OC[C@H]1O[C@H](CCO/N=C(\C)CCN2CCc3nc(-c4ccccc4)c(-c4ccccc4)cc3C2)C=C[C@@H]1Oc1ccc(OC)cc1	Apaf1 inhib 53
CCCc1cc(=O)[nH]c(Nc2ccc(N3CCCCC3)cc2)n1	none
O=C(O)Cc1cn(Cc2ccc(F)cc2)c2ccccc12	UPR CHOP act 47
CCOC(=O)C1=C(Cc2ccc(F)cc2)C(=O)c2ccccc2C1=O	UPR CHOP act 125
CON1C(=O)C(=O)N(OC)C(C)(C)C1C (stereo unspecified)	none
CC1CCc2cc(F)ccc2N1C(=O)C1(C)CC1(Cl)Cl (stereo unspecified)	none
COc1ccc(/C=C2/C(=O)N(c3ccccc3)N=C2C)cc1Br	Apaf1 inhib 87
CC(=O)OC1=C(O)C(=O)c2ccccc2C1=O	Apaf1 inhib 59
COc1cc(/C=C2/C(=O)N(c3ccccc3)N=C2C)ccc1OS(=O)(=O)c1ccccc1	Apaf1 inhib 95
NC(CCCCc1ccccc1)c1cccc2ccccc12 (stereo unspecified)	UBC13 polyUb 54
CCOC(=O)[C@H]1NN=C(C(=O)OC)[C@@H]1c1ccccc1	none
COC1=CC(=O)[C@@]2([C@@H]1O)[C@@H](Cl)C[C@]13C(OC)=C(OC)C(=O)C[C@]21CCN3C	none
NC(=O)C1CCN(C(=O)Cc2ccsc2)CC1	none

Assay outcomes from PubChem.
